This is a sample that favours compounds with a hit; in the whole collection about 1.6% have one here.
eIF4H inh: inhibitors of RNA binding by human eIF4H; eIF4H fluorescence polarization binding assay; Q15056; 0.94% of 290,000 active; AID 2012; inhibition, % at 35 µM;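 note: calls also rest on retests at 20 µM and on dose response follow-up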
RBBP9 inh: inhibitors of human serine hydrolase RBBP9; O75884; recombinant RBBP9, FP-Rh probe fluorescence polarization; inhibition, % at 7.94 µM; 0.2% of 220,000 active; AID 1515;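 active = inhibition above the campaign mean of all tested compounds plus 3 SD, cut at about 14% in these data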;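 note: plate controls were DMSO wells with RBBP9 for no effect and wells lacking RBBP9 protein for full effect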
Target sequence (O75884 whole entry, looked up): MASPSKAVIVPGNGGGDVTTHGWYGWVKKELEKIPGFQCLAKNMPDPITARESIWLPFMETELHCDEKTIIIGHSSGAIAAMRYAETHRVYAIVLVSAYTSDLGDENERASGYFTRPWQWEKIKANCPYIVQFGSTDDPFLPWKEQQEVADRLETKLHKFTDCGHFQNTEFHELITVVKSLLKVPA
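Measured by: FP readout at 525/598 nm; material: recombinant human RBBP9; also added: Serine-hydrolase probe FP-Rh, 375 nM pre-mixing; medium: Tris buffer pH 8.0, NaCl, Pluronic; replication: one well per compound; doses: one concentration, 7.94 µM nominal, 0.794% DMSO; timing: preincubation 30 min plus labeling 45 min at 25 °C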
PABP1 MLLE inh: inhibitors of microRNA-mediated deadenylation, human PABP1 MLLE binding; inhibition, % at 20 µM; AID 588489; P11940; GST-MLLE / FITC-PAM2 fluorescence polarization; 0.36% of 360,000 active; in the data active = inhibition above about 35%, passing the limit was not always enough;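 note: plate controls were DMSO wells with GST-MLLE for no effect and wells lacking GST-MLLE protein for full effect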
TCR-CD3 inh: inhibitors of human TCR-CD3 interaction. TAMRA-labeled TCR probe fluorescence, biochemical. inhibition, % at 9.4 µM. 0.37% of 360,000 active. AID 651800; in the data active = inhibition above about 19%;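 note: recombinant mutant TCR 2C K166C tagged with TAMRA read by polarization; 0% = receptor in buffer alone and 100% = receptor with positive control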
PABP polyA inh: PABP-poly(A) binding inhibition; P11940; PABP-poly(A) RNA binding, fluorescence polarization; calls only at 35 µM; 1% of 290,000 active; AID 2014;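 note: calls also rest on retests at 20 µM and on dose response follow-up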
The depositor's hits bear a star; i = inactive; ? = inconclusive; . = no result given; + = active, no number. Unless noted, the rule behind the calls is not given here.

SMILES	eIF4H inh	RBBP9 inh	PABP1 MLLE inh	TCR-CD3 inh	PABP polyA inh
O=[N+]([O-])c1ccc(Nc2ccccc2)c2nonc12	-19.8	.	-55.7	-7.8	i
O=C(O)c1ccc(C=NN=Cc2ccco2)cc1	.	.	-19.2	-4.3	.
Cc1ccc2cc(C#N)c(N3CCCN(C(=O)C4CCCO4)CC3)nc2c1C (stereo not given)	93.8*	-11.7	-4.2	2.0	+
COC(=O)[C@]1(CC(C)C)NC=C(C(=O)c2ccccc2)[C@@H]1c1cccs1	.	.	.	-1.3	.
CCOC(=O)c1c(C)[nH]c(C)c1S(=O)(=O)NC(CC)CN1CCOCC1 (stereo not given)	94.5*	.	1.2	-8.9	+
CC(NC(=O)CSC1=NCCS1)c1ccccc1 (stereo not given)	-11.9	2.2	45.7*	2.8	i
COc1cc([N+](=O)[O-])ccc1-c1ccc(/C=N/NC(=O)OC(C)(C)C)o1	36.7	-7.3	-28.0	-2.6	i
CCOC(=O)C(=C1Nc2ccccc2N1)n1c(-c2ccco2)nc2ccccc21	.	.	.	21.6*	.
COC(=O)c1ccc(NC(=S)NC2CCCCC2C)cc1 (stereo not given)	+	-10.5	14.1	-1.4	+
Cc1ccc(S(=O)(=O)CCSc2cccc(C(=O)Nc3ccccc3C(=O)O)c2)cc1	1.2	-18.6	35.7*	5.2	i
O=C1c2ccc(Oc3cccc([N+](=O)[O-])c3)cc2C(=O)N1c1ccccn1	-3.9	-4.6	-6.3	3.5	i
Fc1c(F)c(F)c(/C=N/NC(=S)Nc2cccnc2)c(F)c1F	-1.0	-0.1	40.0*	-1.9	i
N#CC1=C(N)NC(=S)C(C(N)=O)C1c1ccccc1F (stereo not given)	-0.5	-0.6	46.3*	4.2	i
CCOC(=O)C1=CCN(S(=O)(=O)c2ccc(Br)cc2)C1c1ccc(F)cc1 (stereo not given)	.	.	.	-3.0	.
COC(=O)c1ccc2nc(-c3ccc(C)cc3)c(CC(C)(C)C)n2c1	.	.	.	8.6	.
Cc1nc2ccccc2n1C(c1cccnc1)c1nc2ccccc2[nH]1 (stereo not given)	.	.	.	-5.8	.
COC(=O)c1c(-c2ccc(OC)cc2)c2c(c3c4cc(F)ccc4n(S(=O)(=O)c4ccc(C)cc4)c13)C(=O)N(C)C2	.	.	.	2.2	.
CC(C)n1c(SCC(=O)Nc2nncs2)nnc1C1CC1	-4.7	.	8.4	7.0	i
Cc1ccc2nc3c(cc(C(=O)NCc4ccco4)c(=N)n3Cc3ccco3)c(=O)n2c1	?	-3.1	8.0	0.2	?
O=C(N[C@H](C(=O)N1CCC[C@H]1C(=O)NCCc1ccccc1Cl)c1ccccc1)c1ccc(Cl)c(Cl)c1	.	.	.	5.5	.
CC1CN(c2nc3ccccc3nc2C(C#N)C(=O)NCc2ccc3c(c2)OCO3)CC(C)O1 (stereo not given)	88.9	-10.5	-29.4	3.9	+
O=C(c1ccccc1)c1ccccc1N1C(=O)C=CC1=O	-11.0	-3.4	39.2*	-2.8	i
Cc1cc2c(nc1C)CCCN2Cc1ccccc1C(F)(F)F	.	.	.	5.8	.
O=C(Nc1cccc2ccccc12)c1nn(C23CC4CC(CC(C4)C2)C3)cc1[N+](=O)[O-]	-0.1	-14.2	4.9	-2.4	i
O=S(=O)(NCc1ccccc1)c1cc(Br)ccc1Br	.	.	.	1.3	.
SMILES	eIF4H inh	RBBP9 inh	PABP1 MLLE inh	TCR-CD3 inh	PABP polyA inh
Nc1c(C(=O)Nc2ccc(F)cc2)sc2nc(-c3ccco3)ccc12	99.1*	-4.3	-1.8	7.5	+
CCOC(=O)C1=C(O)/C(=C/c2ccc(-c3ccccc3C(=O)O)o2)SC1=Nc1ccc(C)cc1	.	.	-109.9	6.6	.
CC(NC(=O)c1ccccc1Br)c1nnc(SCC(=O)NC2=NCCS2)n1C (stereo not given)	-13.2	.	7.2	-5.8	i
Cc1sc2nc(SCC(=O)c3cc(C)n(CC4CCCO4)c3C)n(C(C)C)c(=O)c2c1C (stereo not given)	64.9*	-6.2	-25.1	4.8	+
CC1CCCN(CC(=O)N2c3ccccc3Sc3ccccc32)C1 (stereo not given)	3.1*	-0.3	-0.3	6.5	i
Cn1c(=O)c2ncn(CC(=O)Nc3ccc4c5c(cccc35)CC4)c2n(C)c1=O	47.2*	-2.9	7.3	2.6	+
CCOC(=O)c1ccc2c(c1)n(CC)c(C)[n+]2CC	-4.9	-5.0	-125.1	-2.3	i
CCOc1ccc(N/C=C/C(=O)c2ccc(OC)cc2)c([N+](=O)[O-])c1	12.8	1.8	49.2*	4.8	i
NC1(N2SC(S)=C3CCCC=C32)CCCCC1	.	.	.	-2.4	.
COc1ccc(CCC(=O)Nc2ccccc2C(F)(F)F)cc1	79.6*	1.5	-2.1	-1.3	+
CCCSc1nc2sc3c(c2c(=O)[nH]1)CCN(Cc1ccccc1)C3	?	1.2	-62.2	.	?
Cc1ccccc1-c1ccc2c(c1)[C@@H]1C[C@H](N(C)S(=O)(=O)c3ccc(Cl)cc3)[C@H]([C@H](C)O)CN1CC2	.	.	.	-3.2	.
N=c1c(C(=O)NCc2ccco2)cc2c(=O)n3ccccc3nc2n1Cc1ccccc1	76.7*	-7.5	-18.7	3.4	+
Cc1ccc2c(CC(=O)OCc3cc(=O)n4c(n3)sc3ccccc34)coc2c1	70.1*	10.5	-6.6	0.4	i
COc1ccccc1CNC(=O)CSC1=NCCS1	-7.5	4.4	41.2*	3.2	i
NS(=O)(=O)c1cccc(C(=O)NC2CCSc3ccccc32)c1 (stereo not given)	-8.5	.	4.8	0.7	i
CN(Cc1cccnc1)Cc1c(C(=O)N2CCc3ccccc3C2)nc2ccc(Cl)cn12	80.5	2.2	13.2	3.2	+
CCN=C1NC(c2cccc(F)c2)C(C(=O)OC)=C(C)N1Cc1ccccc1C(F)(F)F (stereo not given)	.	.	.	-7.9	.
O=[N+]([O-])c1cc(S(=O)(=O)NCc2ccco2)ccc1NN=Cc1ccccn1	.	.	.	5.2	.
Cc1ccc2cc(C#N)c(N3CCCC3)nc2c1C	5.5	0.3	-11.6	-3.5	i
Cc1ccc2sc(C)[n+](CCC(C)S(=O)(=O)[O-])c2c1 (stereo not given)	3.0	-11.6	41.2*	-3.2	i
CCC(=O)NC(=S)Nc1c(C)cc(Br)cc1C	-5.7	-6.3	43.6*	-2.9	i
CCn1c(CSc2nnc3ccccn23)nc2cc(C(=O)O)ccc21	128.9*	0.1	30.9	66.7*	+
CCSC1(SCC)N=C(N)C2(C#N)C(c3ccccc3)NC3=C(CCC3)C12C#N (stereo not given)	71.8*	-0.3	1.6	0.7	+
CCOC(=O)N(C)C[C@H]1OCc2cn(nn2)CCCC(=O)N([C@@H](C)CO)C[C@@H]1C	.	.	.	5.1	.
COc1ccc(-c2cc(N3C(=O)Nc4ccccc4N3O)n[nH]2)cc1	-10.5	-3.3	16.1	-10.2	i
COc1ccc(OCC(=O)Nc2ccccc2C(=O)N2CCOCC2)cc1	+	-5.5	-11.2	9.8	+
O=C1C=CC(=O)N1c1ccccc1N1C(=O)C=CC1=O	.	.	44.0*	-1.4	.
O=C(CCl)Nc1ccc(N=Nc2ccccc2)cc1	+	-7.6	-5.8	10.3	i
O=C(N/N=C/c1ccc([N+](=O)[O-])o1)c1cc2c(ccc3ccccc32)o1	75.5	-9.8	-5.5	8.6	+
